Data from ChEMBL document CHEMBL1148737, “Quantitative structure-activity relationship studies of [(biphenyloxy)propyl]isoxazole derivatives. Inhibitors of human rhinovirus 2 replication” (J Med Chem, 2007).

Experiments:
[1] = Selectivity index, ratio of CC50 for HeLa cells to IC50 for HRV2; assay type: functional
Method in brief: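 Computed as CC50 (HeLa, 72 h crystal violet viability) divided by IC50 (HRV-2 CPE inhibition in HeLa, 72 h), both in µg/mL.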

[2] = tested on: HeLa; assay: Cytotoxicity against human HeLa cells; assay type: cell-based; parameters: unit not given here
Method in brief: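 2-day-old confluent HeLa monolayers were exposed to serial 2-fold compound dilutions for 72 h at 37 °C, 5% CO2. Cells were fixed and stained with crystal violet formalin, and the dye was extracted and read at 550/630 nm. Viability was expressed as percent of the mean of six mock-treated controls. CC50 is the concentration cutting viability by 50%.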

[3] = tested on: rhinovirus A2; assay: Antiviral activity against HRV2 in HeLa cells by CPE assay; assay type: functional; parameters: unit not given here
Method in brief: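 HRV-2 stock grown in HeLa cells. 1-day-old confluent HeLa monolayers were given compound in test medium (2% NCS) plus virus at MOI 0.01 after medium removal. CPE was scored 72 h post-infection by crystal violet uptake, with six uninfected and six infected untreated wells per plate and pleconaril as reference. IC50 was taken from mean dose-response curves of at least three separate experiments.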

Cc1cc(CCCOc2c(C)cc(-c3cc(F)c(F)c(F)c3)cc2C)on1
logSI [1]: 3.34
logCC50 [2]: 1.88
logIC50 [3]: -1.46

Cc1cc(CCCOc2c(C)cc(-c3cc(C(F)(F)F)cc(C(F)(F)F)c3)cc2C)on1
logSI [1]: 0
logCC50 [2]: 1.7
logIC50 [3]: 1.7

C=Cc1ccc(-c2cc(C)c(OCCCc3cc(C)no3)c(C)c2)cc1
logSI [1]: 3.2
logCC50 [2]: 2.3
logIC50 [3]: -0.9

Cc1ccc(C)c(-c2cc(C)c(OCCCc3cc(C)no3)c(C)c2)c1
logSI [1]: 0.6
logCC50 [2]: 1.7
logIC50 [3]: 1.06

Cc1cc(CCCOc2c(C)cc(-c3ccc(F)cc3F)cc2C)on1
logSI [1]: 3.2
logCC50 [2]: 0.9
logIC50 [3]: -2.3

Cc1cc(CCCOc2c(C)cc(-c3ccccc3C)cc2C)on1
logSI [1]: 1.76
logCC50 [2]: 0.66
logIC50 [3]: -1.09

Cc1cc(CCCOc2c(C)cc(-c3ccc(Br)cc3)cc2C)on1
logSI [1]: 0.85
logCC50 [2]: 0.68
logIC50 [3]: -0.15

Cc1cc(CCCOc2c(C)cc(-c3ccc(F)cc3)cc2C)on1
logSI [1]: 3.74
logCC50 [2]: 1.7
logIC50 [3]: -2.05

Cc1cc(CCCOc2c(C)cc(-c3noc(C(F)(F)F)n3)cc2C)on1 [PLECONARIL]
logSI [1]: 2.8
logCC50 [2]: 1.1
logIC50 [3]: -1.7

Cc1cc(CCCOc2c(C)cc(-c3ccc(OC(F)(F)F)cc3)cc2C)on1
logSI [1]: 1
logCC50 [2]: 1.03
logIC50 [3]: 0.05

Cc1cc(CCCOc2c(C)cc(-c3cccc(C(F)(F)F)c3)cc2C)on1
logSI [1]: 2.32
logCC50 [2]: 1.08
logIC50 [3]: -1.24

Cc1cc(CCCOc2c(C)cc(-c3cccc([N+](=O)[O-])c3)cc2C)on1
logSI [1]: 2.25
logCC50 [2]: 0.79
logIC50 [3]: -1.47

Cc1cc(CCCOc2c(C)cc(-c3ccc(C=O)cc3)cc2C)on1
logSI [1]: 2.09
logCC50 [2]: 1
logIC50 [3]: -1.09

COc1cc(-c2cc(C)c(OCCCc3cc(C)no3)c(C)c2)cc(OC)c1OC
logSI [1]: 1.53
logCC50 [2]: 1
logIC50 [3]: -0.54

Cc1cc(CCCOc2c(C)cc(-c3cccc4ccccc34)cc2C)on1
logSI [1]: 1.16
logCC50 [2]: 0.96
logIC50 [3]: -0.2

Cc1cc(CCCOc2c(C)cc(-c3cccc(F)c3)cc2C)on1
logSI [1]: 2.36
logCC50 [2]: 0.96
logIC50 [3]: -1.4

CC(=O)c1ccc(-c2cc(C)c(OCCCc3cc(C)no3)c(C)c2)cc1
logSI [1]: 2.33
logCC50 [2]: 1.7
logIC50 [3]: -0.63

Cc1cc(CCCOc2c(C)cc(-c3ccc(C)c(C)c3)cc2C)on1
logSI [1]: 1.97
logCC50 [2]: 0.66
logIC50 [3]: -1.31

Cc1cc(CCCOc2c(C)cc(-c3ccc(-c4ccccc4)cc3)cc2C)on1
logSI [1]: 0
logCC50 [2]: 1.7
logIC50 [3]: 1.7

Cc1cc(CCCOc2c(C)cc(-c3ccc(C(F)(F)F)cc3)cc2C)on1
logSI [1]: 2.05
logCC50 [2]: 1.08
logIC50 [3]: -0.97

Cc1cc(CCCOc2c(C)cc(-c3ccc(F)c(C)c3)cc2C)on1
logSI [1]: 3.1
logCC50 [2]: 1.28
logIC50 [3]: -1.82
